The subject of experiment [1] is Staphylococcus aureus. The experiment can be described thus: Antibacterial activity against Staphylococcus aureus ATCC 25923 after 24 hrs by NCCLS two fold broth microdilution method. The experiment is classed as functional. As to conditions: ATCC 25923, 24 h. Summed up: (§1)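 Two-fold serial broth microdilution in 96-well plates following NCCLS. Compounds were dissolved in DMSO as stocks, then diluted in Mueller–Hinton broth to final concentrations of 0.5–512 µg/mL. Plates were inoculated and incubated at 37 °C for 24 h, with growth read visually and spectrophotometrically. MIC was taken as the lowest concentration giving complete growth inhibition. Run in triplicate, with a DMSO-plus-inoculum solvent control.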
For orientation: Broth dilution looks for growth in wells or tubes with falling amounts of substance.

Experiment [2] has as its system Staphylococcus aureus. The experiment can be described thus: Antibacterial activity against methicillin-resistant Staphylococcus aureus N315 after 24 hrs by NCCLS two fold broth microdilution method. The format is functional. As to conditions: N315, 24 h. Summed up: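 Two-fold serial broth microdilution per NCCLS. Chloromycin and norfloxacin as reference drugs; DMSO with inoculum, no drug, as solvent control. Incubation 37 °C for 24 h. Growth read visually and spectrophotometrically. MIC is the lowest concentration completely inhibiting growth; triplicate.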

For a further experiment, the system named is Bacillus subtilis. The experiment can be described thus: Antibacterial activity against Bacillus subtilis ATCC 21216 after 24 hrs by NCCLS two fold broth microdilution method. The format is functional. As to conditions: ATCC 21216, 24 h. An outline of the steps: as §1
For a further experiment, the system named is Micrococcus luteus. The experiment can be described thus: Antibacterial activity against Micrococcus luteus ATCC 4698 after 24 hrs by NCCLS two fold broth microdilution method. The experiment is classed as functional. As to conditions: NCTC 2665, 24 h. An outline of the steps:
as §1

The test system of another experiment is Bacillus. The experiment can be described thus: Antibacterial activity against Bacillus proteus ATCC 13315 after 24 hrs by NCCLS two fold broth microdilution method. The format is functional. As to conditions: ATCC 13315, 24 h. An outline of the steps:
as §1

For another experiment, the system named is Escherichia coli. The experiment can be described thus: Antibacterial activity against Escherichia coli ATCC 8099 after 24 hrs by NCCLS two fold broth microdilution method. The experiment is classed as functional. As to conditions: ATCC 8099, 24 h. Summed up: (§2)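 Two-fold serial broth microdilution in 96-well plates following NCCLS. Plates were inoculated and incubated at 37 °C for 24 h, with growth read visually and spectrophotometrically. MIC was taken as the lowest concentration giving complete growth inhibition. Run in triplicate, with a DMSO-plus-inoculum solvent control.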

The subject of another experiment is Pseudomonas aeruginosa. In words: Antibacterial activity against Pseudomonas aeruginosa ATCC 27853 after 24 hrs by NCCLS two fold broth microdilution method. The format is functional. As to conditions: ATCC 27853, 24 h. An outline of the steps: as §2
The next experiment has as its system Salmonella typhi. The experiment can be described thus: Antibacterial activity against Bacillus typhi after 24 hrs by NCCLS two fold broth microdilution method. The experiment is classed as functional, Salmonella enterica subsp. enterica serovar Typhi. As to conditions: Salmonella enterica. Summed up: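 Two-fold serial broth microdilution per NCCLS. DMSO stocks diluted in Mueller–Hinton broth to 512, 256, 128, 64, 32, 16, 8, 4, 2, 1, 0.5 µg/mL. Chloromycin and norfloxacin as reference drugs; DMSO with inoculum, no drug, as solvent control. Incubation 37 °C for 24 h. Growth read visually and spectrophotometrically. MIC is the lowest concentration completely inhibiting growth; triplicate.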

For another experiment, the system named is Candida albicans. In words: Antifungal activity against Candida albicans ATCC 76615 after 24 hrs by NCCLS two fold broth microdilution method. As to conditions: ATCC 76615, 24 h. The format is functional. An outline of the steps: (§3)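 Two-fold serial microdilution following NCCLS. A spore suspension in sterile distilled water was prepared from one-day-old cultures grown on Sabouraud agar and adjusted to a final 1–5 × 10^3 spores/mL. DMSO stocks were diluted in RPMI 1640 to eleven concentrations (0.5–512 µg/mL), inoculated and held at 35 °C for 24 h. Growth was read visually and spectrophotometrically, MIC was the lowest concentration with complete inhibition, and runs were in triplicate.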

A further experiment deals with Pichia norvegensis. The experiment can be described thus: Antifungal activity against Candida mycoderma after 24 hrs by NCCLS two fold broth microdilution method. The format is functional.
The test system of the next experiment is Cyberlindnera jadinii. The experiment can be described thus: Antifungal activity against Candida utilis after 24 hrs by NCCLS two fold broth microdilution method. The experiment is classed as functional. As to conditions: Williopsis jadinii. Summed up:
as §3

The subject of the next experiment is Saccharomyces cerevisiae. The experiment can be described thus: Antifungal activity against Saccharomyces cerevisiae after 24 hrs by NCCLS two fold broth microdilution method. The format is functional. An outline of the steps:
as §3

For a further experiment, the system named is Aspergillus flavus. In words: Antifungal activity against Aspergillus flavus after 24 hrs by NCCLS two fold broth microdilution method. The format is functional. An outline of the steps: as §3

≈ marks a conversion by molar mass, not a printed value.

The values that follow come from ChEMBL document CHEMBL4138085, “Design, synthesis and antimicrobial evaluation of novel benzimidazole-incorporated sulfonamide analogues” (Eur J Med Chem, 2017).

A word on the MIC: it is the lowest concentration found to suppress growth. Turning to `Nc1ccc(S(=O)(=O)Cc2nc3ccccc3n2CCCCCn2c3ccccc3c3ccccc32)cc1`, the MIC against Staphylococcus aureus [1] stood at 512 µg/mL (≈ 980 µM); in the experiment on Staphylococcus aureus [2], 128 µg/mL (≈ 245 µM); in the experiment with Bacillus subtilis it was 32 µg/mL (≈ 61.2 µM); with Micrococcus luteus, 512 µg/mL (≈ 980 µM); with Bacillus, 512 µg/mL (≈ 980 µM); in the experiment with Escherichia coli, 64 µg/mL (≈ 122 µM). Further, the MIC was found to be 512 µg/mL (≈ 980 µM) with Pseudomonas aeruginosa; 64 µg/mL (≈ 122 µM) against Salmonella typhi; 512 µg/mL (≈ 980 µM) in the experiment with Candida albicans; 16 µg/mL (≈ 30.6 µM) against Pichia norvegensis; 512 µg/mL (≈ 980 µM) in the experiment with Cyberlindnera jadinii; 64 µg/mL (≈ 122 µM) in the experiment with Saccharomyces cerevisiae. Also, in the experiment with Aspergillus flavus, the lowest concentration to inhibit growth (MIC) was 128 µg/mL (≈ 245 µM).
Turning to `CC(=O)Nc1ccc(S(=O)(=O)Cc2nc3ccccc3n2Cc2ccc(Cl)cc2)cc1`, the MIC in the experiment with Staphylococcus aureus [1] worked out at 512 µg/mL (≈ 1130 µM); with Staphylococcus aureus [2], 512 µg/mL (≈ 1130 µM); against Bacillus subtilis, 256 µg/mL (≈ 564 µM); in the experiment on Micrococcus luteus it was 128 µg/mL (≈ 282 µM); in the experiment with Bacillus it was 256 µg/mL (≈ 564 µM); with Escherichia coli it was 128 µg/mL (≈ 282 µM). The MIC was 512 µg/mL (≈ 1130 µM) in the experiment on Pseudomonas aeruginosa; 64 µg/mL (≈ 141 µM) against Salmonella typhi; 128 µg/mL (≈ 282 µM) against Candida albicans; 32 µg/mL (≈ 70.5 µM) in the experiment on Pichia norvegensis; 512 µg/mL (≈ 1130 µM) with Cyberlindnera jadinii; 64 µg/mL (≈ 141 µM) in the experiment on Saccharomyces cerevisiae. Also, the MIC with Aspergillus flavus was determined as 512 µg/mL (≈ 1130 µM).
Take `CCCCCCCn1c(CS(=O)(=O)c2ccc(NC(C)=O)cc2)nc2ccccc21`: the MIC with Staphylococcus aureus [1] turned out to be 8 µg/mL (≈ 18.7 µM); with Staphylococcus aureus [2], 512 µg/mL (≈ 1200 µM); in the experiment on Bacillus subtilis, 256 µg/mL (≈ 599 µM); in the experiment with Micrococcus luteus it was 512 µg/mL (≈ 1200 µM); against Bacillus, 256 µg/mL (≈ 599 µM); with Escherichia coli, 64 µg/mL (≈ 150 µM). The MIC in the experiment with Pseudomonas aeruginosa worked out at 512 µg/mL (≈ 1200 µM); in the experiment with Salmonella typhi, 512 µg/mL (≈ 1200 µM); in the experiment with Candida albicans, 512 µg/mL (≈ 1200 µM); with Pichia norvegensis, 512 µg/mL (≈ 1200 µM); against Cyberlindnera jadinii, 128 µg/mL (≈ 299 µM); with Saccharomyces cerevisiae it was 512 µg/mL (≈ 1200 µM). This compound came in with an MIC in the experiment with Aspergillus flavus of 256 µg/mL (≈ 599 µM).
On to `CC(=O)Nc1ccc(S(=O)(=O)Cc2nc3ccccc3n2Cc2cccc(F)c2)cc1`, for which the MIC with Staphylococcus aureus [1] is 512 µg/mL (≈ 1170 µM); against Staphylococcus aureus [2], 256 µg/mL (≈ 585 µM); against Bacillus subtilis it was 512 µg/mL (≈ 1170 µM); in the experiment with Micrococcus luteus, 512 µg/mL (≈ 1170 µM); in the experiment with Bacillus, 256 µg/mL (≈ 585 µM); with Escherichia coli, 128 µg/mL (≈ 293 µM). Besides, the MIC in the experiment with Pseudomonas aeruginosa turned out to be 256 µg/mL (≈ 585 µM); in the experiment with Salmonella typhi, 128 µg/mL (≈ 293 µM); against Candida albicans, 256 µg/mL (≈ 585 µM); against Pichia norvegensis, 512 µg/mL (≈ 1170 µM); with Cyberlindnera jadinii, 512 µg/mL (≈ 1170 µM); with Saccharomyces cerevisiae, 32 µg/mL (≈ 73.1 µM). Moreover, 256 µg/mL (≈ 585 µM) was the least that counted as inhibitory in the experiment on Aspergillus flavus (MIC).
Consider `CC(=O)Nc1ccc(S(=O)(=O)Cc2nc3ccccc3n2Cc2ccccc2Cl)cc1`, for which the MIC worked out at 32 µg/mL (≈ 70.5 µM) against Staphylococcus aureus [1]; 32 µg/mL (≈ 70.5 µM) in the experiment on Staphylococcus aureus [2]; 32 µg/mL (≈ 70.5 µM) against Bacillus subtilis; 64 µg/mL (≈ 141 µM) with Micrococcus luteus; 512 µg/mL (≈ 1130 µM) in the experiment with Bacillus; 32 µg/mL (≈ 70.5 µM) against Escherichia coli. Further, the MIC with Pseudomonas aeruginosa was found to be 16 µg/mL (≈ 35.2 µM); against Salmonella typhi it was 16 µg/mL (≈ 35.2 µM); against Candida albicans it was 32 µg/mL (≈ 70.5 µM); against Pichia norvegensis, 512 µg/mL (≈ 1130 µM); with Cyberlindnera jadinii it was 512 µg/mL (≈ 1130 µM); with Saccharomyces cerevisiae it was 512 µg/mL (≈ 1130 µM). The MIC against Aspergillus flavus was 8 µg/mL (≈ 17.6 µM).
`CCn1c(CS(=O)(=O)c2ccc(NC(C)=O)cc2)nc2ccccc21`: the MIC in the experiment on Staphylococcus aureus [1] stood at 128 µg/mL (≈ 358 µM); against Staphylococcus aureus [2] it was 128 µg/mL (≈ 358 µM); in the experiment with Bacillus subtilis it was 32 µg/mL (≈ 89.5 µM); against Micrococcus luteus, 128 µg/mL (≈ 358 µM); against Bacillus, 64 µg/mL (≈ 179 µM); against Escherichia coli it was 256 µg/mL (≈ 716 µM). The MIC against Pseudomonas aeruginosa was 32 µg/mL (≈ 89.5 µM); in the experiment with Salmonella typhi, 64 µg/mL (≈ 179 µM); against Candida albicans, 64 µg/mL (≈ 179 µM); against Pichia norvegensis it was 256 µg/mL (≈ 716 µM); in the experiment with Cyberlindnera jadinii, 64 µg/mL (≈ 179 µM); against Saccharomyces cerevisiae, 512 µg/mL (≈ 1430 µM). This compound also showed a minimum inhibitory concentration (MIC) in the experiment on Aspergillus flavus of 64 µg/mL (≈ 179 µM).
As to `CC(=O)Nc1ccc(S(=O)(=O)Cc2nc3ccccc3n2Cc2ccccc2F)cc1`, the MIC in the experiment on Staphylococcus aureus [1] is 512 µg/mL (≈ 1170 µM); in the experiment on Staphylococcus aureus [2] it was 128 µg/mL (≈ 293 µM); in the experiment with Bacillus subtilis, 64 µg/mL (≈ 146 µM); against Micrococcus luteus, 32 µg/mL (≈ 73.1 µM); in the experiment with Bacillus, 128 µg/mL (≈ 293 µM); in the experiment with Escherichia coli it was 256 µg/mL (≈ 585 µM). The MIC against Pseudomonas aeruginosa is 128 µg/mL (≈ 293 µM); in the experiment on Salmonella typhi, 64 µg/mL (≈ 146 µM); with Candida albicans it was 256 µg/mL (≈ 585 µM); against Pichia norvegensis, 512 µg/mL (≈ 1170 µM); in the experiment with Cyberlindnera jadinii, 32 µg/mL (≈ 73.1 µM); against Saccharomyces cerevisiae, 512 µg/mL (≈ 1170 µM). Also, the MIC in the experiment on Aspergillus flavus is 64 µg/mL (≈ 146 µM).
